# Assay results from different studies.
# Lines come from different studies, so protocols differ.
# BRAF: Serine/threonine-protein kinase B-raf (BRAF, Homo sapiens, UniProt P15056)
SMILES,target,effect on,action,technique,concentration,measurement,value
Cn1cc(-c2cc(F)cc(N3CCn4c(cc5c4CCCC5)C3=O)c2CO)cc(Nc2ccc(N3CCN(C4COC4)CC3)cn2)c1=O,BRAF,enzyme activity,inhibitor,,0.1 µM,inhibition,7%
C#Cc1n[nH]c2c(-c3cn(C(C)c4ccccn4)c(=O)[nH]c3=O)cc(F)cc12 (centres unmarked),BRAF,enzyme activity,inhibitor,,1 µM,inhibition,-2.7%
Cc1nn(C)cc1-c1nc2c(N3CCN(Cc4ccc(Cl)cc4)CC3)c(Cl)cnc2[nH]1,"Serine/threonine-protein kinase B-raf (BRAF, Homo sapiens, UniProt P15056, V600E)",binding,,competition with immobilised ligand,1 µM,remaining binding,100%
O=c1[nH]c2ccccc2n1C1CCN(Cc2ccc(-c3[nH]c4cc5ncnc5cc4nc3-c3ccccc3)cc2)CC1,BRAF,cell-free assay,,,0.5 µM,remaining signal,101%
Cn1cc(-c2cccc(N3CCc4c(sc5c4CC(C)(C)C5)C3=O)c2CO)cc(Nc2ccncn2)c1=O,BRAF,enzyme activity,inhibitor,,1 µM,inhibition,21%
COc1ncccc1-c1cnn2ccc(N3CCN(C(=O)OC(C)C)CC3)nc12,BRAF,binding,,competition with immobilised ligand,1 µM,remaining binding,100%
CNS(=O)(=O)Nc1nccc(Cc2c(C)c3ccc(Oc4ncccn4)cc3oc2=O)c1F,BRAF,cell-free assay,,competition with immobilised ligand,10 µM,inhibition,89%
Cn1cncc1[C@@](O)(COc1ccc(C#N)cc1-c1ccc(OC(F)(F)F)cc1)c1ccc(C#N)cc1,BRAF,cell-free assay,,competition with immobilised ligand,1 µM,remaining binding,100%
C#Cc1n[nH]c2c(-c3cn([C@@H](C)c4ccccc4)c(=O)[nH]c3=O)cc(F)cc12,BRAF,enzyme activity,inhibitor,,0.1 µM,inhibition,-2.9%
N#CC1(c2ccccn2)CCN(Cc2cc(C(=O)O)c(=O)n3ccccc23)CC1,BRAF,cell-free assay,,competition with immobilised ligand,1 µM,remaining binding,93%
Nc1ncc(-c2nc(N3CCOCC3)nc(N3CCOCC3)n2)c(C(F)F)n1,BRAF,binding,,competition with immobilised ligand,10 µM,remaining binding,36%
